FLuc stim CS – affects firefly luciferase, flagging false hits in luciferase stimulation screens; P08659; ATPlite luciferase biochemical, luminescence, 10 min; 0 = ATP-free wells, 1 = DMSO control; activation factor at 10 µM; 200,000 tested, under 10 active; AID 1027;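 active = luciferase activation factor, scaled between plate controls, of at least 2 with compound at 10 µM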
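System: Luciferase/luciferin detection reagent, cell-free biochemical luciferase assay | Medium: PBS buffer for ATP | Dosing: Test compounds dosed from 2 mM stocks in 100% DMSO | Timing: 10 min at ambient temperature | Signal: Luminescence measurement of luciferase light output | Evaluation: Luciferase activation, seen as luminescence increase over controls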
TRAIL sens C8 – caspase-8 TRAIL sensitization; NB7+C8 cells + TRAIL, ATPlite viability luminescence; inhibition (viability loss, TRAIL sensitization), % at 10 µM; 360,000 compounds, 1% hits; AID 624354;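 active = compounds causing at least 50% loss of cell viability in the single-dose screen, relative to plate controls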
PPC-1+TRAIL kill – compounds killing PPC-1 cancer cells with TRAIL present (potentiator screen, no TRAIL-free arm); PPC-1 cells + TRAIL, ATPLite viability luminescence; cell killing (% activity), % at 4 µM or 5 µM; 220,000 compounds, 0.41% hits; AID 1443;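 active = cell killing above 50% in the first pass at 4 µM, then a duplicate retest at 5 µM averaging 50% or more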;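 also: plate controls were cells with TRAIL plus DMSO for no effect and medium-only wells lacking cells for full effect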
Wee1 degr inh – blocks degradation of human Wee1 kinase; HeLa Luc-Wee1K328M stability, luciferase luminescence; 100% = proteasome inhibitor MG132 effect; reporter increase, % at 5 µM; 220,000 compounds, 1.2% hits; AID 1321;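 active = activation above the mean of all tested compounds plus 3 SD, set per screening run, cut at about 8.8% in these data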;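 also: cells exposed to compound for 20 h before luminescence read; 0% = DMSO alone and 100% = MG132 at 30 µM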
FLuc inh counter – counter-screen for luciferase assay inhibitors: firefly luciferase inhibition | inhibition, % at 10 µM | 200,000 compounds, 1.5% hits | P08659 | ATPLite firefly luciferase biochemical luminescence, 10 min;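 active = inhibition above about 50% when tested at 10 µM, limit read from the data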
PKD1 kinase inh – PKD1 (human) kinase inhibition; Q15139; inhibition, % (test concentration not listed); PKD1 kinase fluorescence polarization assay; 200,000 compounds, 0.056% hits; in the data active = inhibition above about 50%
* marks the source's active call; other numbers are inactive results. Sampled rows, rich in hits. Any-hit rate of the full collection: about 2.2%.

What do the screens show for `COC(COC(N)=O)C1=C(N2CC2)C(=O)C(C)=C(N2CC2)C1=O` (stereo not given)?
TRAIL sens C8: 74*

How did COc1ccc(-c2cc(=O)c3c(OC)c(OC)c(OC)cc3o2)cc1 do in these assays?
FLuc stim CS: 1; TRAIL sens C8: -1; PPC-1+TRAIL kill: 27; Wee1 degr inh: 9.3*; FLuc inh counter: 5; PKD1 kinase inh: 7

What do the screens show for `CCOC(=O)c1nsnc1NCCCl`?
FLuc stim CS: 1; TRAIL sens C8: 4; PPC-1+TRAIL kill: 13; Wee1 degr inh: -2; FLuc inh counter: -2; PKD1 kinase inh: 1

Results for N#CCCn1cc(C(=O)NCc2ccccc2)c(-c2ccc3c(c2)OCCO3)n1 ?
FLuc stim CS: 1; TRAIL sens C8: -3; PPC-1+TRAIL kill: 26; Wee1 degr inh: 5; FLuc inh counter: -5; PKD1 kinase inh: 1

What do the screens show for `O=C(C(=O)N1CCOCC1)c1cn(Cc2ccccc2Cl)c2ccccc12`?
FLuc stim CS: 1; TRAIL sens C8: 3; PPC-1+TRAIL kill: 6; Wee1 degr inh: 1; FLuc inh counter: -2; PKD1 kinase inh: -2

What do the screens show for `CC1=C(N2CC2)C(=O)C(CO)=C(N2CC2)C1=O`?
TRAIL sens C8: 77*

Results for C[C@H](NC(=O)CCC(=O)N1C[C@H]2C[C@H](C1)c1cccc(=O)n1C2)c1ccccc1 ?
TRAIL sens C8: 6

How did OC1/C(=C/c2ccc(F)cc2)N2CCC1CC2 (stereo not given) do in these assays?
FLuc stim CS: 1.1; TRAIL sens C8: -2; PPC-1+TRAIL kill: 3; Wee1 degr inh: 0; FLuc inh counter: -9; PKD1 kinase inh: -7

How did O=C1OC(c2ccc(Cl)cc2)=N/C1=C\N1CC2CC(C1)c1cccc(=O)n1C2 (stereo not given) do in these assays?
TRAIL sens C8: -3; PPC-1+TRAIL kill: 5; Wee1 degr inh: -1

What do the screens show for `CCOC(=O)[C@]12Cc3cc(C)ccc3[C@H]1N(C1CCCCC1)C(=O)c1cc(OC)ccc12`?
TRAIL sens C8: 96*

What do the screens show for `CCn1nc(/C=C/c2ccccc2)nc2c(=O)n(C)c(=O)nc1-2`?
FLuc stim CS: 1; TRAIL sens C8: 37; PPC-1+TRAIL kill: 14; Wee1 degr inh: -2; FLuc inh counter: -4; PKD1 kinase inh: -8

Results for CN(C)C(=O)Oc1ccc(-c2cn3cc(C(F)(F)F)ccc3n2)cc1 ?
FLuc stim CS: 0.5; TRAIL sens C8: 37; PPC-1+TRAIL kill: 46; Wee1 degr inh: -2; FLuc inh counter: 54*; PKD1 kinase inh: 3

Results for CC1=CC2/C=C(\C)CCC(O)C(O)/C=C/C(=O)C23C(=O)NC(CC(C)C)C3C1C (stereo not given) ?
FLuc stim CS: 1.1; TRAIL sens C8: 91*; PPC-1+TRAIL kill: 4; Wee1 degr inh: -2; FLuc inh counter: -7; PKD1 kinase inh: -2

Results for O=C1NC(=O)C(=Cc2ccc(Oc3ccc([N+](=O)[O-])cc3)cc2)C(=O)N1 ?
FLuc stim CS: 1; TRAIL sens C8: -14; PPC-1+TRAIL kill: -2; Wee1 degr inh: -1; FLuc inh counter: -2; PKD1 kinase inh: -6

What do the screens show for `O=c1[nH]c(=O)n(Cc2ccccc2Cl)c(O)c1/C=C1/C=CC=N1`?
FLuc stim CS: 1.1; TRAIL sens C8: -13; PPC-1+TRAIL kill: 11; Wee1 degr inh: -1; FLuc inh counter: -12; PKD1 kinase inh: -2

What do the screens show for `COC(=O)c1ccc(CN2CCSC2=N)cc1`?
TRAIL sens C8: -11

What do the screens show for `COc1ccc([N+](=O)[O-])cc1N=Cc1c(O)n(CCc2ccccc2)c(=O)n(C(C)C)c1=O`?
FLuc stim CS: 1; TRAIL sens C8: -3; PPC-1+TRAIL kill: 11; Wee1 degr inh: -2; FLuc inh counter: -4; PKD1 kinase inh: 2

What do the screens show for `OC(CNCCc1c[nH]c2ccccc12)c1ccccc1` (stereo not given)?
TRAIL sens C8: -19

Results for Cc1cccc(C)c1-n1nnnc1C(CCc1ccccc1)N1CCC(n2c(=O)[nH]c3ccccc32)CC1 (stereo not given) ?
TRAIL sens C8: 82*

How did CC1=CC2OC3CC4OC(=O)C=CC=CC(C(C)O)OCC(O)C(C)CC(=O)OCC2(CC1O)C4(C)C31CO1 (stereo not given) do in these assays?
TRAIL sens C8: 69*

Results for CCn1nc(-c2cccs2)nc2c(=O)n(C)c(=O)nc1-2 ?
FLuc stim CS: 1.1; TRAIL sens C8: 95*; PPC-1+TRAIL kill: 39; FLuc inh counter: -7

Results for COC(=O)C1=C(c2ccc(-c3ccccc3)c(F)c2)C[C@@H]2CC[C@H]1N2C(=O)NCc1cccc2ccccc12 ?
TRAIL sens C8: -15

How did c1ccc2c(CN3CCN(C4CCCCC4)CC3)c[nH]c2c1 do in these assays?
FLuc stim CS: 1; TRAIL sens C8: 6; PPC-1+TRAIL kill: 13; Wee1 degr inh: 11*; FLuc inh counter: -2; PKD1 kinase inh: 3

How did c1ccc2c(CN3CCCCCCC3)c[nH]c2c1 do in these assays?
FLuc stim CS: 1.1; TRAIL sens C8: -13; PPC-1+TRAIL kill: -7; Wee1 degr inh: -4; FLuc inh counter: -5; PKD1 kinase inh: 6

What do the screens show for `CCOC(=O)[C@]12Cc3cc(C)ccc3[C@H]1N(C(C)C)C(=O)c1ccccc12`?
TRAIL sens C8: 83*

How did S=C=Nc1cccc(C2(N3CCCCC3)CCCCC2)c1 do in these assays?
TRAIL sens C8: -7

Results for CC(C)CCOC(=O)c1c(N)n(CC2CCCO2)c2nc3ccccc3nc12 (stereo not given) ?
FLuc stim CS: 1; TRAIL sens C8: -19; PPC-1+TRAIL kill: 8; Wee1 degr inh: 10*; FLuc inh counter: 3; PKD1 kinase inh: -3

What do the screens show for `O=C(O)c1nonc1-c1nonc1C(=O)O`?
FLuc stim CS: 1.1; TRAIL sens C8: 9; PPC-1+TRAIL kill: 24; Wee1 degr inh: 18*; FLuc inh counter: -5; PKD1 kinase inh: 17

What do the screens show for `CN1C2CCC1CC(OC(=O)c1cccc(O)c1)C2` (stereo not given)?
TRAIL sens C8: 15

What do the screens show for `CC(C)[C@H]1C(=O)O[C@H](C(C)C)C(=O)N(C)[C@@H](C(C)C)C(=O)O[C@H](C(C)C)C(=O)N(C)[C@@H](C(C)C)C(=O)O[C@H](C(C)C)C(=O)N1C`?
FLuc stim CS: 1.1; TRAIL sens C8: 53*; PPC-1+TRAIL kill: 48; Wee1 degr inh: 0; FLuc inh counter: -12; PKD1 kinase inh: 2

What do the screens show for `COc1ccc(-c2cc(=Nc3ccccc3)c3cc(C)ccc3o2)cc1`?
FLuc stim CS: 0.8; TRAIL sens C8: 3; PPC-1+TRAIL kill: 14; Wee1 degr inh: 9; FLuc inh counter: 23; PKD1 kinase inh: -5

Bioassay records as filed in PubChem.
